# From PubChem BioAssay
# A selection: hits, their analogues and other compounds. The true share with any hit is near 2.2%.
# dFosB act-1: activators of delta FosB homodimer, primary screen, biochemical, fluorescence polarization, TAMRA-CDK5 oligo, single point. 0.99% of 340,000 active. AID 493131, 2011. Protein FosB (Mus musculus), P13346. activation, % at 25 µM. purified delta FosB; percent of positive-control signal above neutral wells;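 active = mean activation above about 17%, with every replicate also reaching it, limit read from the data, passing the limit was not always enough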
# Target sequence (P13346 whole entry, looked up): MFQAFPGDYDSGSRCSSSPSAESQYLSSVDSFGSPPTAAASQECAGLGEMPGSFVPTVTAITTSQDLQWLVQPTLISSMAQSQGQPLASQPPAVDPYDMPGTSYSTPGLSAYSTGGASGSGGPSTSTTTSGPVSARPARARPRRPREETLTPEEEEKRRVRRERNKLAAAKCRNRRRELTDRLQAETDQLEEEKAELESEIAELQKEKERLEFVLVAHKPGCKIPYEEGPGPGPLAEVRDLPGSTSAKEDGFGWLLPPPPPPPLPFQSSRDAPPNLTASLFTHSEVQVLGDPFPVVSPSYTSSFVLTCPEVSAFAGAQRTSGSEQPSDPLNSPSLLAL
# CFTR F508del cor: F508del CFTR correction, initial screen, CFBE line, single point. 0.36% of 350,000 active. activity (quench increase), % at 7.58 µM. AID 720511, 2013. CFBE cells, YFP halide quenching; stimulated with forskolin plus potentiator P3; % fluorescence drop versus neutral controls;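 active = mean added fluorescence quench of at least 8% versus neutral control, with both replicates also reaching 8%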;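 also: cells transiently co-express mutant CFTR-F508del with the halide-sensitive YFP; corrector assay measuring rescue of mutant channel to the surface after 24 h compound exposure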
# S100A4 inh HTS: inhibitors of S100A4-myosin IIA peptide binding, primary screen, biochemical, fluorescence polarization, TAMRA-MyoIIA peptide; Protein S100-A4 (Homo sapiens), P26447; inhibition, % at 10.7 µM; 0.14% of 360,000 active; AID 652163, 2013;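 active = mean inhibition of at least 70% across replicates, with every replicate also reaching that level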
# Target sequence (P26447 whole entry, looked up): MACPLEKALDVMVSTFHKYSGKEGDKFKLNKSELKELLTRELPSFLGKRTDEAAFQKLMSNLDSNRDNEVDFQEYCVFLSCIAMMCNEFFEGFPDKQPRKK
#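 Material: human S100A4 monomer with TAMRA-labelled myosin IIA peptide; buffer or medium: HEPES pH 7.2 with CaCl2, KCl, NaCl, DTT, Triton; compound dosing: one concentration per compound; schedule: 5 min incubation before reading; benchmarks: neutral control DMSO, positive control TFP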
# FGF22 binding: binders of human FGF22 protein, primary screen, FGF22 synaptogenesis inhibitor project, biophysical, thermal shift, single point | activity (Tm shift, normalised), % at 9.99 µM | AID 651658, 2012 | recombinant FGF22 thermal shift, SYPRO orange fluorescence; percent of sucrose octasulfate shift, DMSO zero | 1.5% of 340,000 active | Fibroblast growth factor 22 (Homo sapiens), Q9HCT0;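 active = mean Tm shift, scaled 0 neutral to 100 positive control, at about 1.3% or above, every replicate too, limit read from the data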
# Target sequence (Q9HCT0 whole entry, looked up): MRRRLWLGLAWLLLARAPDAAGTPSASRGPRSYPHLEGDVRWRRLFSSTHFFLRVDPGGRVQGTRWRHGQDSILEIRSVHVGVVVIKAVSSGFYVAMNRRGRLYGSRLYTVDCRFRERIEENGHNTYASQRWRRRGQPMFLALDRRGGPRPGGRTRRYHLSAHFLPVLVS
# dFosB act-2: activators of mouse delta FosB DNA binding, confirmation, biochemical, fluorescence polarization, TAMRA-CDK5 oligo, cherry-picked samples; 2,400 tested, under 10 active; AID 588690, 2011; activation, % at 24.9 µM; purified delta FosB; normalised: neutral wells 0, positive control 100; shares compounds with dFosB act-1;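 active = highest replicate activation at or above 34% and every replicate reaching that threshold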;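 also: higher polarization means more probe DNA bound by delta FosB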
# Numbers without * were called inactive; . = no result given.
SMILES,dFosB act-1,CFTR F508del cor,S100A4 inh HTS,FGF22 binding,dFosB act-2
C[C@H](NC(=O)C[C@H]1CC[C@H]2[C@@H](COC[C@@H](O)CN2C)O1)c1ccccc1,.,-1.0,7.9,-0.1,.
O=C(CSc1n[nH]c(-c2ccco2)n1)Nc1sc2c(c1C(=O)Nc1ccccc1)CCCC2,25.2*,.,.,.,0.6
COc1cc(/C=N/NC(=O)c2ccccc2O)ccc1OCC(=O)Nc1ccccc1,27.5*,-2.4,8.7,0.0,1.6
C[C@H](CO)N1C[C@H](C)[C@@H](CN(C)C(=O)Nc2cccc3ccccc23)Oc2c(NS(=O)(=O)c3cccs3)cccc2C1=O,.,-2.2,-7.8,-0.6,.
O=C(Nc1cc(Br)ccc1O)c1cc(-c2cccs2)on1,49.0*,-0.7,7.1,-0.2,-4.2
C[C@@H]1CCCCO[C@H](CN(C)Cc2ccc(C(F)(F)F)cc2)[C@@H](C)CN([C@@H](C)CO)C(=O)c2cc(NC(=O)Nc3ccc4c(c3)OCO4)ccc2O1,.,2.7,-6.0,0.0,.
CN(NC(=O)c1ccc(Cl)cc1)c1nc(-c2ccccc2)nnc1C(F)(F)F,31.9*,.,.,.,5.8
CCCNC(=O)[C@@H]1[C@@H](CO)[C@@H]2Cn3c(ccc(-c4ccccc4F)c3=O)[C@@H]2N1CC1CC1,.,.,3.1,-0.1,.
O=C(N[C@@H](Cc1ccc(O)cc1)C(=O)O)C(c1ccccc1)c1ccccc1,-0.3,-2.5,2.4,0.0,.
Cc1n[nH]c(C)c1CCc1nc2c3ccccc3nc(SCC(=O)Nc3ccccc3F)n2n1,56.8*,.,.,.,5.6
Cc1ccc(C(=O)OCC(=O)Nc2ccc(N(C)C)cc2)cc1NC(=O)c1ccco1,-13.6,.,.,.,.
C=CCOc1ccc(CN(C)CC(O)COc2cccc3ccccc23)cc1 (configuration not stated),19.2*,-0.8,-1.4,0.6,1.8
C[C@H](CO)N1C[C@H](C)[C@H](CN(C)S(=O)(=O)c2ccc(C(F)(F)F)cc2)OCc2ccccc2-c2c(n(C)c3ccccc23)C1=O,.,-0.6,-11.9,-0.5,.
CN(Cc1ccccc1)S(=O)(=O)c1nnc(NC(=O)c2ccc(F)cc2)s1,13.4,-3.1,2.0,-0.1,.
O=C(O)C[C@H]1C=C[C@@H](NC(=O)CCN2CCCCC2)[C@H](CO)O1,.,-3.4,18.7,.,.
O=C(COC(=O)/C=C/c1cccc(C(F)(F)F)c1)NC(c1ccccc1)c1ccccc1,26.3*,-2.6,.,.,4.9
O=C(Nc1ccc(Oc2ncnc3cc(Cl)ccc23)nc1)Nc1cccc(C(F)(F)F)c1,39.7*,2.6,1.6,-0.2,-4.4
Cc1ccc(NC(=O)Cn2nc(C)c([N+](=O)[O-])c2C)cc1Cl,27.8*,1.3,6.0,-0.1,-0.3
COCC(=O)Nc1ccc2c(c1)[C@H]1C[C@H](CC(=O)N3CCc4ccccc4C3)O[C@@H](CO)[C@H]1O2,.,3.1,-18.3,-0.3,.
O=C(NCCc1ccc(Cl)cc1)c1cc(-c2ccccn2)nc2ccccc12,0.0,-1.4,-12.6,0.1,.
Cc1oc(-c2ccccc2Cl)nc1CSCC(=O)NC1CC1,0.4,.,.,.,.
Cc1noc(C)c1NC(=O)N(C)C[C@H]1Oc2c(NC(=O)Nc3ccc(C(F)(F)F)cc3)cccc2C(=O)N([C@@H](C)CO)C[C@@H]1C,.,2.2,8.3,-1.0,.
CCOc1cc(CNCCCN2CCOCC2)cc(Br)c1OCc1ccccc1Cl,20.7*,-5.6,-4.5,0.0,0.6
Cc1ccc(C)c(Nc2nn3c(=O)c4ccc(C(=O)NCc5cccnc5)cc4nc3s2)c1,98.7*,-0.1,-9.1,0.0,-1.4
COc1cc(/C=N/NC(=O)c2ccncc2)ccc1OCC(=O)Nc1ccccc1,-8.6,-0.3,-0.6,1.1,.
SMILES,dFosB act-1,CFTR F508del cor,S100A4 inh HTS,FGF22 binding,dFosB act-2
Clc1cc2nc(-c3cccnc3Cl)[nH]c2cc1Cl,35.5*,.,1.0,-0.1,6.3
Cc1ccc2c(c1)CC(C)N2S(=O)(=O)c1nnc(NC(=O)CC(C)C)s1 (configuration not stated),26.7*,1.7,3.9,-0.1,1.2
O=C(CSc1ccc(-c2ccc3c(c2)OCO3)nn1)Nc1nccs1,35.7*,-0.6,13.2,0.6,-4.2
CCCNC(=O)N(C)C[C@@H]1Oc2cc(C3=CCCC3)ccc2S(=O)(=O)N([C@H](C)CO)C[C@@H]1C,.,-2.4,12.5,-0.2,.
Cc1cccc(Nc2nc(N)nc(-c3oc4ccccc4c3C)n2)c1,78.5*,12.3*,-4.8,38.8*,-0.6
Cn1ncc2c(Nc3ccc(Br)cc3)nc(Nc3ccc(Br)cc3)nc21,53.2*,-1.1,2.0,-0.3,4.1
Cc1ccc2nc(NC(=O)CN(C)S(=O)(=O)c3cccc4nsnc34)sc2c1,20.6*,.,.,.,1.7
Cc1ccc(S(=O)(=O)N(C)C[C@@H]2OCCCC[C@H](C)Oc3ccc(NC(=O)c4ccncc4)cc3C(=O)N([C@H](C)CO)C[C@H]2C)cc1,.,-3.5,0.8,.,.
C[C@@H]1CN([C@H](C)CO)C(=O)c2ccccc2-c2ccccc2CO[C@H]1CN(C)C(=O)[C@H](C)c1ccccc1,.,2.8,6.5,0.1,.
O=C(O)c1ccc(/C=N/Nc2nc3ccccc3[nH]2)cc1,25.0*,-1.8,-3.9,0.0,0.1
COC(=O)Cc1ccc(NC(=O)c2ccc(NC(=O)c3ccco3)cc2)cc1,34.1*,-2.5,4.2,0.2,3.2
CNC[C@@H]1OCCCC[C@@H](C)Oc2ccc(NC(=O)Nc3c(C)noc3C)cc2C(=O)N([C@H](C)CO)C[C@H]1C,.,2.0,-17.9,0.2,.
CCN(CC(=O)Nc1c(F)cccc1F)C(=O)CNC(=O)c1ccc2ccccc2c1,1.7,2.0,16.8,0.3,.
COc1ccccc1CNC(=O)C[C@@H]1CC[C@H]2[C@@H](COC[C@@H](O)CN2C(=O)Nc2ccc(Cl)cc2)O1,.,0.0,0.5,0.0,.
CC(C)[C@@H](C)NC(=O)N(C)C[C@H]1OCc2ccccc2-c2c(n(C)c3ccccc23)C(=O)N([C@H](C)CO)C[C@@H]1C,.,-2.0,-8.0,0.0,.
CO[C@H]1CN(C)C(=O)c2cc(NC(=O)c3cc(C)on3)ccc2OC[C@@H](C)NC[C@@H]1C,.,1.5,3.4,-0.1,.
COc1cc(C(=O)Nc2nnc(-c3sccc3C)s2)cc(OC)c1OC,16.9*,.,.,.,6.4
COc1ccc2cc(C(=O)Nc3ccc(F)cc3)sc(=O)c2c1OC,33.5*,.,.,.,1.3
COc1ccc(NC(=O)c2cc(-c3ccc4c(c3)OCO4)on2)cc1OC,32.9*,0.1,-1.6,0.2,2.0
COc1ccc2c3c([nH]c2c1)[C@H](CO)N(C(=O)C1CCCC1)CC31CCN(S(C)(=O)=O)CC1,.,-3.6,-5.2,-0.3,.
CCOC(=O)Cn1c(=NC(=O)c2sc3ccccc3c2Cl)sc2cc(S(N)(=O)=O)ccc21,91.5*,.,.,.,-3.6
O=C(/C=C/c1ccco1)NC(=S)Nc1ccccc1,-4.8,0.1,-4.5,0.0,.
COCC#Cc1ccc2c(c1)O[C@H](CN(C)S(=O)(=O)c1ccc(F)cc1)[C@@H](C)CN([C@@H](C)CO)S2(=O)=O,.,1.2,-0.1,-0.5,.
